ChEMBL document CHEMBL5058577, “EUbOPEN Chemogenomics Library 2 (Multiplex)” (2022)

Tested on: HEK-293T
Experiment: Multiplex assay against HEK293T
Assay type: toxicity, cell-based
Settings: human
Procedure, shortened: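 Compound was added to live cells that had been stained at seeding with Hoechst33342, BioTracker Green Microtubule Cytoskeleton Dye, MitoTracker Red and Annexin V Alexa Fluor 680, and imaging followed on a CQ1 microscope at 37°C and 5% CO2. CellPathfinder machine-learning gating divided cells into Hoechst high-intensity objects or normal cells, normal cells into healthy, pyknosed or fragmented nuclei, and pyknosed cells into mitotic or apoptotic. Tubulin, mitochondrial-mass and membrane-permeability phenotypes are per cents of healthy-nucleus cells.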

[1] = 12 h, 1 µM, compound concentration 1 uM, replicate 1
[2] = 12 h, 1 µM, compound concentration 1 uM, replicate 2
[3] = 12 h, 10 µM, compound concentration 10 uM, replicate 1
[4] = 12 h, 10 µM, compound concentration 10 uM, replicate 2
[5] = 24 h, 1 µM, compound concentration 1 uM, replicate 1
[6] = 24 h, 1 µM, compound concentration 1 uM, replicate 2
[7] = 24 h, 10 µM, compound concentration 10 uM, replicate 1
[8] = 24 h, 10 µM, compound concentration 10 uM, replicate 2
[9] = 48 h, 1 µM, compound concentration 1 uM, replicate 1
[10] = 48 h, 1 µM, compound concentration 1 uM, replicate 2
[11] = 48 h, 10 µM, compound concentration 10 uM, replicate 1
[12] = 48 h, 10 µM, compound concentration 10 uM, replicate 2

## COc1ccc2c(c1)C(C(=O)N(Cc1ccc(N(C)C)cc1)c1ccc(C(C)C)cc1)CCC2.Cl (configuration not stated)
[1]
  Population Apoptotic (%): 30%
  Population Fragmented Nuclei (%): 6%
  Population Healthy Nuclei (%): 80%
  Population Hoechst High Intensity Objects (%): 7%
  Population Membrane Permeable-Phenotype (%): 0%
  Population Mitochondria Different-Phenotype (%): 39%
  Population Mitotic Cells (%): 70%
  Population Normal (%): 92%
  Population Pyknosed Nuclei (%): 13%
  Population Tubulin-Different-Phenotype (%): 27%
  Total Cell Count: 413
[2]
  Population Apoptotic (%): 43%
  Population Fragmented Nuclei (%): 5%
  Population Healthy Nuclei (%): 79%
  Population Hoechst High Intensity Objects (%): 4%
  Population Mitochondria Different-Phenotype (%): 61%
  Population Mitotic Cells (%): 56%
  Population Normal (%): 95%
  Population Pyknosed Nuclei (%): 14%
  Population Tubulin-Different-Phenotype (%): 23%
  Total Cell Count: 330
[3]
  Population Apoptotic (%): 60%
  Population Fragmented Nuclei (%): 9%
  Population Healthy Nuclei (%): 78%
  Population Hoechst High Intensity Objects (%): 10%
  Population Membrane Permeable-Phenotype (%): 0%
  Population Mitochondria Different-Phenotype (%): 60%
  Population Mitotic Cells (%): 39%
  Population Normal (%): 89%
  Population Pyknosed Nuclei (%): 11%
  Population Tubulin-Different-Phenotype (%): 64%
  Total Cell Count: 383
[4]
  Population Apoptotic (%): 63%
  Population Fragmented Nuclei (%): 4%
  Population Healthy Nuclei (%): 77%
  Population Hoechst High Intensity Objects (%): 6%
  Population Mitochondria Different-Phenotype (%): 75%
  Population Mitotic Cells (%): 36%
  Population Normal (%): 93%
  Population Pyknosed Nuclei (%): 17%
  Population Tubulin-Different-Phenotype (%): 57%
  Total Cell Count: 361
[5]
  Population Apoptotic (%): 31%
  Population Fragmented Nuclei (%): 9%
  Population Healthy Nuclei (%): 81%
  Population Hoechst High Intensity Objects (%): 3%
  Population Membrane Permeable-Phenotype (%): 0%
  Population Mitochondria Different-Phenotype (%): 20%
  Population Mitotic Cells (%): 68%
  Population Normal (%): 96%
  Population Pyknosed Nuclei (%): 8%
  Population Tubulin-Different-Phenotype (%): 13%
  Total Cell Count: 567
[6]
  Population Apoptotic (%): 60%
  Population Fragmented Nuclei (%): 7%
  Population Healthy Nuclei (%): 79%
  Population Hoechst High Intensity Objects (%): 6%
  Population Mitochondria Different-Phenotype (%): 33%
  Population Mitotic Cells (%): 40%
  Population Normal (%): 93%
  Population Pyknosed Nuclei (%): 13%
  Population Tubulin-Different-Phenotype (%): 11%
  Total Cell Count: 399
[7]
  Population Apoptotic (%): 35%
  Population Fragmented Nuclei (%): 9%
  Population Healthy Nuclei (%): 73%
  Population Hoechst High Intensity Objects (%): 10%
  Population Membrane Permeable-Phenotype (%): 1%
  Population Mitochondria Different-Phenotype (%): 51%
  Population Mitotic Cells (%): 64%
  Population Normal (%): 89%
  Population Pyknosed Nuclei (%): 17%
  Population Tubulin-Different-Phenotype (%): 70%
  Total Cell Count: 409
[8]
  Population Apoptotic (%): 45%
  Population Fragmented Nuclei (%): 7%
  Population Healthy Nuclei (%): 76%
  Population Hoechst High Intensity Objects (%): 6%
  Population Membrane Permeable-Phenotype (%): 0%
  Population Mitochondria Different-Phenotype (%): 60%
  Population Mitotic Cells (%): 55%
  Population Normal (%): 93%
  Population Pyknosed Nuclei (%): 16%
  Population Tubulin-Different-Phenotype (%): 60%
  Total Cell Count: 389
[9]
  Population Apoptotic (%): 20%
  Population Fragmented Nuclei (%): 12%
  Population Healthy Nuclei (%): 80%
  Population Hoechst High Intensity Objects (%): 1%
  Population Membrane Permeable-Phenotype (%): 1%
  Population Mitochondria Different-Phenotype (%): 10%
  Population Mitotic Cells (%): 79%
  Population Normal (%): 98%
  Population Pyknosed Nuclei (%): 6%
  Population Tubulin-Different-Phenotype (%): 10%
  Total Cell Count: 968
[10]
  Population Apoptotic (%): 46%
  Population Healthy Nuclei (%): 81%
  Population Hoechst High Intensity Objects (%): 4%
  Population Membrane Permeable-Phenotype (%): 0%
  Population Mitochondria Different-Phenotype (%): 17%
  Population Mitotic Cells (%): 53%
  Population Normal (%): 95%
  Population Tubulin-Different-Phenotype (%): 15%
  Total Cell Count: 631
[11]
  Population Apoptotic (%): 59%
  Population Fragmented Nuclei (%): 15%
  Population Healthy Nuclei (%): 75%
  Population Hoechst High Intensity Objects (%): 9%
  Population Membrane Permeable-Phenotype (%): 6%
  Population Mitochondria Different-Phenotype (%): 25%
  Population Mitotic Cells (%): 40%
  Population Normal (%): 90%
  Population Pyknosed Nuclei (%): 9%
  Population Tubulin-Different-Phenotype (%): 53%
  Total Cell Count: 558
[12]
  Population Apoptotic (%): 36%
  Population Fragmented Nuclei (%): 11%
  Population Healthy Nuclei (%): 79%
  Population Hoechst High Intensity Objects (%): 3%
  Population Membrane Permeable-Phenotype (%): 2%
  Population Mitochondria Different-Phenotype (%): 24%
  Population Mitotic Cells (%): 63%
  Population Normal (%): 96%
  Population Pyknosed Nuclei (%): 8%
  Population Tubulin-Different-Phenotype (%): 50%
  Total Cell Count: 482
